In ChEMBL document CHEMBL2375298, “Isolation, structure determination, and anti-HIV evaluation of tigliane-type diterpenes and biflavonoid from Stellera chamaejasme” (J Nat Prod, 2013) one finds EC90 and IC50 data, which are given here for 13 compounds.

One may read the EC90 as the concentration at which the effect reaches the 90% level. A word on the IC50: it is the concentration that gives 50% inhibition. Low values mean greater potency in that assay, high ones weaker potency in that assay.

SMILES strings stand for the structures. Active and inactive are the calls of the source. The calls are words filed in the database; no cut-off is given here.

Test [1] has as its system Human immunodeficiency virus 1. Briefly: Antiviral activity against HIV-1 NL4-3 infected in human MT4 cells assessed as inhibition of viral replication after 4 days by ELISA. The format is functional. A digest of the protocol: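 MT4 cells infected with HIV-1 NL4-3 at MOI 0.001 in presence of graded compound concentrations; fresh medium with compound added 48 h post-infection to sustain growth. Replication measured by p24 ELISA on day 4 post-infection. EC90 (concentration inhibiting replication by 90%) calculated from dose-response.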

For another test, the system named is MT4. Briefly: Cytotoxicity against human MT4 cells by CellTitre-Glo luminescent assay. The format is cell-based.
The mark [2] stands for this setting: Human immunodeficiency virus 1, NL4-3, MT4, 96 h.

For the compound `C=C(C)[C@]12C[C@@H](COC(C)=O)[C@@]34O[C@]5(O[C@@H]1[C@@H]3[C@@H]1O[C@]1(CO)[C@@H](O)[C@@]1(O)[C@H]4[C@H]([C@H](C)[C@@H]1OC(=O)c1ccccc1)[C@H](C)CCCCCC[C@H]5O)O2`, the 90% effect concentration (EC90) in test [1] (setting [2]) is 0.0004 µM. It took 4.3 µM to reach half-maximal inhibition with MT4 (IC50).

For `CC/C=C\C/C=C\CCC(=O)O[C@@]12[C@H](OC(=O)c3ccccc3)[C@@H](C)[C@@]3(O)[C@@H](C=C(CO)C[C@]4(O)C(=O)C(C)=C[C@@H]34)[C@@H]1C2(C)C`, the EC90 in test [1] (setting [2]) amounted to 0.0068 µM. In the test on MT4, this compound came in with a concentration for half-maximal inhibition (IC50) of 7.8 µM.

Consider `COc1ccc([C@@H]2Oc3cc(OC)cc(O)c3C(=O)[C@H]2[C@@H]2C(=O)c3c(O)cc(O)cc3O[C@H]2c2ccc(O)cc2)cc1`, for which the 90% effect concentration (EC90) in test [1] (setting [2]) was 4.21 µM. This compound also registered a concentration for half-maximal inhibition (IC50) with MT4 of 17.5 µM. For the compound `CCCCCCCC(=O)O[C@@]12[C@H](OC(=O)c3ccccc3)[C@@H](C)[C@]3(O)[C@@H]4C=C(C)C(=O)[C@@]4(O)[C@H](O)C(CO)=C[C@H]3[C@@H]1C2(C)C`, in test [1] (setting [2]), the concentration for an effect of 90% (EC90) amounted to 0.0038 µM. In the test with MT4, the half-inhibitory concentration (IC50) was found to be 17.2 µM.

As to `COc1ccc([C@@H]2Oc3cc(O)cc(O)c3C(=O)[C@@H]2[C@H]2C(=O)c3c(O)cc(O)cc3O[C@H]2c2ccc(OC)cc2)cc1`, the EC90 result in test [1] was “inactive”. In the case of `O=C(/C=C/CCc1ccccc1)c1ccccc1`, the EC90 entry in test [1] is “inactive”.

With `C=C(C)[C@@]12C[C@@H](COC(=O)c3ccccc3)[C@@]34OC5(O[C@@H]1[C@@H]3[C@@H]1O[C@]1(CO)[C@@H](O)[C@@]1(O)[C@H]4[C@H]([C@H](C)[C@@H]1OC(=O)c1ccccc1)[C@H](C)CCCCCC[C@H]5O)O2` [GNIDIMACRIN], the EC90 in test [1] (setting [2]) is 0.0004 µM. Besides, in the test on MT4, it took 4.3 µM to reach half-maximal inhibition (IC50).

Turning to `CCCCC/C=C\CCC(=O)O[C@@]12[C@H](OC(=O)c3ccccc3)[C@@H](C)[C@@]3(O)[C@@H](C=C(CO)C[C@]4(O)C(=O)C(C)=C[C@@H]34)[C@@H]1C2(C)C`, in test [1] (setting [2]), the EC90 worked out at 0.00066 µM. In the test with MT4, this compound registered a concentration for half-maximal inhibition (IC50) of 4.7 µM. In the test with MT4, `COc1cc(/C=C/C(=O)OCCCCCCCCCCCCCCCCCCCCCC(=O)OCC(O)CO)ccc1O` (configuration not stated) returned an IC50 of 16.2 µM. In other words, the double-digit micromolar range.

For `CCCCCCCCCC(=O)O[C@@]12[C@H](OC(=O)c3ccccc3)[C@@H](C)[C@@]3(O)[C@H]([C@@H]1C2(C)C)[C@@H](OO)C(CO)=C[C@]1(O)C(=O)C(C)=C[C@@H]31`, in test [1] (setting [2]), the 90% effect concentration (EC90) stood at 0.49 µM. Besides, the half-inhibitory concentration (IC50) in the test with MT4 was 3.5 µM. The corresponding values for `CCCCCCCCCC(=O)O[C@@]12[C@H](OC(=O)c3ccccc3)[C@@H](C)[C@@]3(O)[C@@H](C=C(CO)C[C@]4(O)C(=O)C(C)=C[C@@H]34)[C@@H]1C2(C)C` [STELLERARIN] are 0.0005 µM and 5.1 µM.

As to `COc1ccc([C@@H]2Oc3cc(O)cc(O)c3C(=O)[C@@H]2[C@H]2C(=O)c3c(O)cc(OC)cc3O[C@H]2c2ccc(OC)cc2)cc1`, the EC90 result in test [1] is “inactive”. As to `CCCCCCCC(=O)O[C@@]12[C@H](OC(=O)c3ccccc3)[C@@H](C)[C@@]3(O)[C@H]([C@@H]1C2(C)C)[C@@H](OO)C(CO)=C[C@]1(O)C(=O)C(C)=C[C@@H]31`, the EC90 in test [1] (setting [2]) is 1.52 µM. The concentration for half-maximal inhibition (IC50) in the test on MT4 was found to be 15.8 µM.
